Experimental data as given in article PMC9066373 (Journal for Immunotherapy of Cancer, 2022).

System: HHD-DR1 mice
Assay: Immunization of HHD-DR1 mice, IFN-γ ELISPOT of splenocytes
Type: in vivo
Details: HHD-DR1 mice n=4, poly(I:C), in words
Method in brief: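 HHD-DR1 transgenic mice (human HLA-A*02.01 and HLA-DRB1*01; n=4/group) received a CD8 neoantigen peptide with poly(I:C), combined with a CD4 neoantigen peptide, anti-CD40 or both. Adjuvants were given at 50 µg/mouse. Class I peptide was injected s.c.; class II peptide i.v., boosted 1 week later. Spleens were taken 7 days after the last dose. Splenocytes (8×10⁵/well) were peptide-stimulated (10–0.01 µM) for 24 h and read by IFN-γ ELISPOT, no-peptide background subtracted.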

KYVYDFGVSV
Response against KYV when antiCD40 is added to KYV plus EVT: antiCD40 did not improve responses
